Laboratory results reported in PMC5930004 (European journal of medicinal chemistry, 2018).
“Also recorded” adds a separate entry of the source.

Experiments:
TOP2 = experiment: TOP2-mediated relaxation assay; type: biochemical; conditions: 25 μM concentration
TOP1 [1] = target: T1, TOP1 (Homo sapiens, UniProt P11387); experiment: TOP1-mediated relaxation assay; type: biochemical; conditions: 25 μM concentration
T1 sequence (P11387 1-765): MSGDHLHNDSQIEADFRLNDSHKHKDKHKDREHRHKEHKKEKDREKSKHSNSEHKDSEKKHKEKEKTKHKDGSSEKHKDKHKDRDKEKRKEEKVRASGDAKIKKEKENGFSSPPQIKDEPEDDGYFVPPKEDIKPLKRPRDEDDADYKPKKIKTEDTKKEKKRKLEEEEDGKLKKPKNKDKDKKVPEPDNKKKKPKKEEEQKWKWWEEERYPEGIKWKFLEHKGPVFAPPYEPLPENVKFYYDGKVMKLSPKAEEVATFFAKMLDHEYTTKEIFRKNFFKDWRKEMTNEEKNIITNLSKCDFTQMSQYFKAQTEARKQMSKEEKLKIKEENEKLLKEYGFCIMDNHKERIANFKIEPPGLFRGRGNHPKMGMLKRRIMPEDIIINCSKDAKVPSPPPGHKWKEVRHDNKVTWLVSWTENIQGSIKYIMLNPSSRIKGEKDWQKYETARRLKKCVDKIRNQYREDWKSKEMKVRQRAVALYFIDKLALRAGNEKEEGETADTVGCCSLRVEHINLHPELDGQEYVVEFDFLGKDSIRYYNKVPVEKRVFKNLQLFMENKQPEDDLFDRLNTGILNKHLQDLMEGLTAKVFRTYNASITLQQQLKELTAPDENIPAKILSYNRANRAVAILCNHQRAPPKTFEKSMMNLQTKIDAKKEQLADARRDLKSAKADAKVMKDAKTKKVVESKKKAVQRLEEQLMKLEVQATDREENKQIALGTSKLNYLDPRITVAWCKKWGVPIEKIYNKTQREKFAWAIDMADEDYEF

recombinant TDP1 = recombinant TDP1 (Homo sapiens, UniProt Q9NUW8); experiment: Recombinant TDP1 assay; type: biochemical; conditions: highest concentration tested 111 μM
Sequence of recombinant TDP1 (Q9NUW8 whole entry, species assumed): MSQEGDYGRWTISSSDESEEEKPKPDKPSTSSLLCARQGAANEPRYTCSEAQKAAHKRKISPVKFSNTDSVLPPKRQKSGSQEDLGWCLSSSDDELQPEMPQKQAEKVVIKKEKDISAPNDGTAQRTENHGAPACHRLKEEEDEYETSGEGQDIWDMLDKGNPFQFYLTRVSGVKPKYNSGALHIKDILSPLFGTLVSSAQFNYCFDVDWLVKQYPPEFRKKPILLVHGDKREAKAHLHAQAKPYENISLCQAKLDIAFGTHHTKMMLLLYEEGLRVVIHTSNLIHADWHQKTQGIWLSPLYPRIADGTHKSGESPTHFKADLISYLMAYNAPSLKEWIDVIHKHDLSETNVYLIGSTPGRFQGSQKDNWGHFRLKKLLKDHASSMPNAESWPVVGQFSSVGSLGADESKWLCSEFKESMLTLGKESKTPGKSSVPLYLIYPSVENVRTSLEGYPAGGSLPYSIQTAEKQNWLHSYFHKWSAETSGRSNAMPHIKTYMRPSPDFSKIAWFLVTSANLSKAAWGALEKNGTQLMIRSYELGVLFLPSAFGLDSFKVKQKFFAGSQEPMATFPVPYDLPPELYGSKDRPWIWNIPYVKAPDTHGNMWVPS
Outline: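 Test compound was run as six or eight three-fold dilutions from 111 μM down to 0.46 μM or 0.051 μM against recombinant TDP1. Reactions were stopped with 1 volume of gel loading buffer (99.5% formamide, 5 mM EDTA, xylene cyanol, bromophenol blue) and resolved by 16% denaturing PAGE. Dried gels were phosphorimaged and quantified by densitometry.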

recombinant human TDP2 = target: T2, recombinant human TDP2 (Homo sapiens, UniProt O95551); experiment: Recombinant TDP2 assay; type: biochemical; conditions: inactive, i.e. IC50 >111 μM
T2 sequence (O95551 1-362): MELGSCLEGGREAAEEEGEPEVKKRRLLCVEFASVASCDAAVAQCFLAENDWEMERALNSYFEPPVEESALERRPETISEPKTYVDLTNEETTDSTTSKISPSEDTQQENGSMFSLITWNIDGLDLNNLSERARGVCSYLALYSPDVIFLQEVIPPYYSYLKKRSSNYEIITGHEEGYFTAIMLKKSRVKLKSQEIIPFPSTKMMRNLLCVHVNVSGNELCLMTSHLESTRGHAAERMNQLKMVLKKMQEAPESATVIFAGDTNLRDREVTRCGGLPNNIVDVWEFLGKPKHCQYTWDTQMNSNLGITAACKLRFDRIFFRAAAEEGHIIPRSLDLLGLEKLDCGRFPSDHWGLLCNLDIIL

TOP1 [2] = target: T1, TOP1; experiment: TOP1-mediated DNA cleavage assay; type: biochemical; conditions: up to 100 μM
[3] = target: TOP2-DNA covalent cleavage complexes (TOP2cc) in CCRF-CEM cells (Homo sapiens, UniProt P11388); experiment: In vivo complex of enzyme; type: cell-based; conditions: 2 h treatment, up to 50 μM
Sequence of TOP2-DNA covalent cleavage complexes (TOP2cc) in CCRF-CEM cells (P11388 whole entry, one chain of several): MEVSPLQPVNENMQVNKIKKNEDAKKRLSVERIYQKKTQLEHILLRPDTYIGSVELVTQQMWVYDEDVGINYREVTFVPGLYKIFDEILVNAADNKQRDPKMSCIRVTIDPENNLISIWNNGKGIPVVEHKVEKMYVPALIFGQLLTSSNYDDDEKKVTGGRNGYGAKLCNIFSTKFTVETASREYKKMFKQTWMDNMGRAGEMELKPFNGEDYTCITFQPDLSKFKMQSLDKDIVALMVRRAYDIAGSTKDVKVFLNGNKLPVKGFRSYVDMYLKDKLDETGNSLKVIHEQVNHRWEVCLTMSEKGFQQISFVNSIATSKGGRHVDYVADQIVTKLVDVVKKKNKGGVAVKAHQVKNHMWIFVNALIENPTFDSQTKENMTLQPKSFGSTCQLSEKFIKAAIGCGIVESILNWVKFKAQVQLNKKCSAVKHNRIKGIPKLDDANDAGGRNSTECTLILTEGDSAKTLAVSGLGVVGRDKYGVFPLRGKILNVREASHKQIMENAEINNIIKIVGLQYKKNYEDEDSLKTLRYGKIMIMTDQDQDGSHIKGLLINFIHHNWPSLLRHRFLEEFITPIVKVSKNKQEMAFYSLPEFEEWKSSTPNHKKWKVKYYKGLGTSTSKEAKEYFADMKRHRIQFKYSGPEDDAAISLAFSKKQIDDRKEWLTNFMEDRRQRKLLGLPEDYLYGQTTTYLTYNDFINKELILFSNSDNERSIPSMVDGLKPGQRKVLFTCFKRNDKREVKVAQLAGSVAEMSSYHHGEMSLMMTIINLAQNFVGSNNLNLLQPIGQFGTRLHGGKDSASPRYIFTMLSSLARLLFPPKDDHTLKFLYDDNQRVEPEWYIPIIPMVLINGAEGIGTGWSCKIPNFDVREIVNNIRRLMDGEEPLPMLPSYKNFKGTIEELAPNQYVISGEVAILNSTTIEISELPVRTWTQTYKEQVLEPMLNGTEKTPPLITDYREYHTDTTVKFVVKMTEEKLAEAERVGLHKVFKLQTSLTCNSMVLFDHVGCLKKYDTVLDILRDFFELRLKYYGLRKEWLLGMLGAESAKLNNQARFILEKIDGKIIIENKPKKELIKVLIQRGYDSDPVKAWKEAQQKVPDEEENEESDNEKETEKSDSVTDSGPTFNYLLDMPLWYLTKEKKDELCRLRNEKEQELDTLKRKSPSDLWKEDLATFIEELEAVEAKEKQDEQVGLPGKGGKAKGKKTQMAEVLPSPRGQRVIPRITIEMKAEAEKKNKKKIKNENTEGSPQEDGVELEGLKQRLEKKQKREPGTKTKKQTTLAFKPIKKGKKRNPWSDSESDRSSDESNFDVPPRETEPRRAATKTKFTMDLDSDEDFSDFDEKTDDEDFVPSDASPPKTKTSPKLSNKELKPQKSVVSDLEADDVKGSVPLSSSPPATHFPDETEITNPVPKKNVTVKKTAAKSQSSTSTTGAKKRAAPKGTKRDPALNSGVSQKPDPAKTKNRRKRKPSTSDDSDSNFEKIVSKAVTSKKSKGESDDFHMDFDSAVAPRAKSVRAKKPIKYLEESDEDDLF
Outline: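 CCRF-CEM cells (60 × 10^5) exposed to test compound for 2 h, then lysed with 1% Sarkosyl. DNA was isolated, and TOP2–DNA covalent complexes were detected by Western slot blot using a mouse anti-human TOP2α antibody.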

TDP1 inhibition (in words) (recombinant TDP1)	TDP2 inhibitory activity (in words) (recombinant human TDP2)	SMILES	TOP2 relaxing activity inhibition (in words) (TOP2)	TOP1 relaxing activity inhibition (in words) (TOP1 [1])	also measured
did not inhibit	–	CCOC(=O)c1c(C)oc2c1C(=O)c1ncccc1C2=O [Compound 1, Ethyl 2-methyl-4,9-dioxo-4,9-dihydrofuro[2,3-g]quinoline-3-carboxylate]	did not inhibit	did not inhibit	–
–	inactive	Cc1oc2c(c1C(=O)Oc1ccc3ccccc3c1)C(=O)c1ncccc1C2=O [Compound 40, 2-Naphthalenyl 2-methyl-4,9-dioxo-4,9-dihydrofuro[2,3-g]quinoline-3-carboxylate]	–	–	–
–	inactive	Cc1oc2c(c1C(=O)Oc1ccc(C(=O)c3ccccc3)cc1)C(=O)c1ncccc1C2=O [Compound 46, 4-Benzoylphenyl 2-methyl-4,9-dioxo-4,9-dihydrofuro[2,3-g]quinoline-3-carboxylate]	–	–	–
–	inactive	Cc1oc2c(c1C(=O)Oc1ccc3c(c1)OCO3)C(=O)c1ncccc1C2=O [Compound 49, Benzo[d][1,3]dioxol-5-yl 2-methyl-4,9-dioxo-4,9-dihydrofuro[2,3-g]quinoline-3-carboxylate]	–	–	–
–	inactive	CCOC(=O)c1c(C)[nH]c2c1C(=O)c1cccnc1C2=O [Compound 70, ethyl 2-methyl-4,9-dioxo-4,9-dihydro-1H-pyrrolo[3,2-g]quinoline-3-carboxylate]	–	–	–
–	inactive	CCOC(=O)c1c2c(n(C)c1C)C(=O)c1ncccc1C2=O [Compound 72, ethyl 1,2-dimethyl-4,9-dioxo-4,9-dihydro-1H-pyrrolo[3,2-g]quinoline-3-carboxylate]	–	–	–
no activity	–	CCOC(=O)c1noc2c1C(=O)c1ncccc1C2=O [Compound 73, Ethyl 4,9-dioxo-4,9-dihydroisoxazolo[5,4-g]quinoline-3-carboxylate]	do not have inhibitory potency; also recorded: no activity	do not have inhibitory potency; also recorded: no activity	TOP1-mediated DNA cleavage, formation of covalent TOP1-DNA complex (in words) (TOP1 [2]): do not have inhibitory potency
no activity	–	CCOC(=O)c1noc2c1C(=O)c1cccnc1C2=O [Compound 74, Ethyl 4,9-dioxo-4,9-dihydroisoxazolo[4,5-g]quinoline-3-carboxylate]	do not have inhibitory potency; also recorded: no activity	do not have inhibitory potency; also recorded: no activity	TOP1-mediated DNA cleavage, formation of covalent TOP1-DNA complex (in words) (TOP1 [2]): do not have inhibitory potency; Induction of TOP2cc formation (ICE assay, in words) [3]: unable to induce the formation of TOP2cc
–	inactive	CCOC(=O)c1n[nH]c2c1C(=O)c1ncccc1C2=O [Compound 75, Ethyl 4,9-dioxo-4,9-dihydro-1H-pyrazolo[3,4-g]quinoline-3-carboxylate]	–	–	–
–	inactive	CCOC(=O)c1n[nH]c2c1C(=O)c1cccnc1C2=O [Compound 76, Ethyl 4,9-dioxo-4,9-dihydro-1H-pyrazolo[4,3-g]quinoline-3-carboxylate]	–	–	–
